Experimental data from ChEMBL document CHEMBL1145787, “Synthesis and structure-activity relationship of N-substituted 4-arylsulfonylpiperidine-4-hydroxamic acids as novel, orally active matrix metalloproteinase inhibitors for the treatment of osteoarthritis” (J Med Chem, 2003).
Each block holds one compound with its values, some of them ahead of it.

Legend:
[1] = molecular target: T1, Disintegrin and metalloproteinase domain-containing protein 17 (Homo sapiens, UniProt P78536); experiment: Inhibition of Tumor necrosis factor alpha converting enzyme (TACE) at 10 uM
Procedure, shortened: (§1)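 Dose–response curves were not generated when inhibition was below 60% at 10 μM.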

[2] = In vivo inhibitory activity against Matrix metalloprotease enzyme by dialysis implant assay, value is relative to activity of CGS-27023 (58+/-2) at 25 mg/kg. po; type: functional
[3] = In vivo inhibitory activity against Matrix metalloprotease enzyme by dialysis implant assay, value is relative to activity of CGS-27023 (65+/-4) at 25 mg/kg. po; type: functional
[4] = In vivo inhibitory activity against Matrix metalloprotease enzyme by dialysis implant assay, value is relative to activity of CGS-27023 (69+/-2) at 25 mg/kg. po; type: functional
[5] = molecular target: Matrix metalloproteinase-9 (Homo sapiens, UniProt P14780); experiment: In vitro inhibitory activity against matrix metalloprotease-9.
[6] = In vivo inhibition of Matrix metalloprotease enzyme by Sponge-wrapped cartilage assay, value is relative to activity of CGS-27023 (27+/-2) at 25 mg/kg. po. bid; type: functional
[7] = In vivo inhibitory activity against Matrix metalloprotease enzyme by dialysis implant assay, value is relative to activity of CGS-27023 (51+/-2) at 25 mg/kg. po; type: functional
[8] = In vivo inhibition of Matrix metalloprotease enzyme by Sponge-wrapped cartilage assay, value is relative to activity of CGS-27023 (39+/-3) at 25 mg/kg. po. bid; type: functional
Collagenase 3 = Collagenase 3 (Homo sapiens, UniProt P45452)
[9] = In vivo inhibitory activity against Matrix metalloprotease enzyme by dialysis implant assay, value is relative to activity of CGS-27023 (68+/-5) at 25 mg/kg. po; type: functional
[10] = In vivo inhibitory activity against Matrix metalloprotease enzyme by dialysis implant assay, value is relative to activity of CGS-27023 (38+/-3) at 25 mg/kg. po; type: functional
[11] = In vivo inhibitory activity against Matrix metalloprotease enzyme by dialysis implant assay, value is relative to activity of CGS-27023 (54+/-2) at 25 mg/kg. po; type: functional
[12] = In vivo inhibition of Matrix metalloprotease enzyme by Sponge-wrapped cartilage assay, value is relative to activity of CGS-27023 (25+/-4) at 25 mg/kg. po. bid; type: functional
[13] = In vivo inhibition of Matrix metalloprotease enzyme by Sponge-wrapped cartilage assay, value is relative to activity of RS-130830 (43+/-3) at 25 mg/kg. po. bid; type: functional
[14] = molecular target: T2, Interstitial collagenase (Homo sapiens) (UniProt P03956); experiment: Inhibition of Matrix metalloprotease-1 at 10 uM; procedure, shortened: as §1
T2 sequence (whole entry): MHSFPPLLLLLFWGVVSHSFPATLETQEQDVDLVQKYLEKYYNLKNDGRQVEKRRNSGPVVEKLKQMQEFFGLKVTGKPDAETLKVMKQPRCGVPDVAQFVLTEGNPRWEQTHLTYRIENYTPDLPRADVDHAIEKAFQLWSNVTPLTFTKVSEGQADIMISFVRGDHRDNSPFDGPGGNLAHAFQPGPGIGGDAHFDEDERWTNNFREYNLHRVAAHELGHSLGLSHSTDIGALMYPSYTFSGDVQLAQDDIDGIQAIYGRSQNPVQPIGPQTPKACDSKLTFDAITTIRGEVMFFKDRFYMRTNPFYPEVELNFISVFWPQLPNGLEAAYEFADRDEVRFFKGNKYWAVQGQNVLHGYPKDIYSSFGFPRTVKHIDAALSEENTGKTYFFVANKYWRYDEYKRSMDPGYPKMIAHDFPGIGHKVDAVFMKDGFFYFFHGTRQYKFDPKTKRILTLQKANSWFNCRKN

[15] = In vivo inhibitory activity against Matrix metalloprotease enzyme by dialysis implant assay, value is relative to activity of CGS-27023 (74+/-2) at 25 mg/kg. po; type: functional
[16] = In vivo inhibitory activity against Matrix metalloprotease enzyme by dialysis implant assay, value is relative to activity of CGS-27023 (35+/-4) at 25 mg/kg. po; type: functional
[17] = molecular target: T1, Disintegrin and metalloproteinase domain-containing protein 17; experiment: In vitro inhibitory activity against tumor necrosis factor alpha converting enzyme (TACE).
Interstitial collagenase = molecular target: T3, Interstitial collagenase (Homo sapiens, UniProt P03956); experiment: In vitro inhibitory activity against matrix metalloprotease-1
T3 sequence (P03956 whole entry): T2 sequence (whole entry)

[18] = In vivo inhibitory activity against Matrix metalloprotease enzyme by dialysis implant assay, value is relative to activity of CGS-27023 (76+/-2) at 25 mg/kg. po; type: functional
[19] = In vivo inhibitory activity against Matrix metalloprotease enzyme by dialysis implant assay, value is relative to activity of CGS-27023 (73+/-3) at 25 mg/kg. po; type: functional
[20] = In vivo inhibition of Matrix metalloprotease enzyme by Sponge-wrapped cartilage assay, value is relative to activity of RS-130830 (39+/-2) at 10 mg/kg. po. bid; type: functional
[21] = In vivo inhibition of Matrix metalloprotease enzyme by Sponge-wrapped cartilage assay, value is relative to activity of CGS-27023 (37+/-5) at 25 mg/kg. po. bid; type: functional

T1 sequence (P78536 whole entry, the tested form may be a part): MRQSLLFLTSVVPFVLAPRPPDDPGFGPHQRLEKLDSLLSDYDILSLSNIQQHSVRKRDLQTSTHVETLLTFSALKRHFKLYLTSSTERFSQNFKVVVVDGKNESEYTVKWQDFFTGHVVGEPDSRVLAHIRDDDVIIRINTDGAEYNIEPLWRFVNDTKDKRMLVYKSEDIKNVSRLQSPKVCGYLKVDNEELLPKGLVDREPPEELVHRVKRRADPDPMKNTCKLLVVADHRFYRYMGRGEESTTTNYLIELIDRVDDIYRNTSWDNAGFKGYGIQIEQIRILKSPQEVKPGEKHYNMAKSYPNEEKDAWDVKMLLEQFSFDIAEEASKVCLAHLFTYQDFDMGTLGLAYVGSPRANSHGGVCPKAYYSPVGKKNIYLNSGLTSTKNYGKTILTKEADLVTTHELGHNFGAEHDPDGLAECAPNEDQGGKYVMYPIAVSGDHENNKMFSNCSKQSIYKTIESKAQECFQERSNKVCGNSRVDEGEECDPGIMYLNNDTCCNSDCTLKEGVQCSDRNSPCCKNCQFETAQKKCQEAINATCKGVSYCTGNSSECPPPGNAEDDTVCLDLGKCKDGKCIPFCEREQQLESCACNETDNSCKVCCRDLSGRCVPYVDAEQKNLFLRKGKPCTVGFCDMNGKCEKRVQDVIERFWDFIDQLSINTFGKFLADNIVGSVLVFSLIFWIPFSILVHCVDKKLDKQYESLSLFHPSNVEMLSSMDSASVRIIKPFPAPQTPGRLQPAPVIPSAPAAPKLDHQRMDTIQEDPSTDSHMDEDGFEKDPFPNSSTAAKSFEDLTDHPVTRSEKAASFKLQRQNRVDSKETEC
Matrix metalloproteinase-9, sequence (P14780 whole entry): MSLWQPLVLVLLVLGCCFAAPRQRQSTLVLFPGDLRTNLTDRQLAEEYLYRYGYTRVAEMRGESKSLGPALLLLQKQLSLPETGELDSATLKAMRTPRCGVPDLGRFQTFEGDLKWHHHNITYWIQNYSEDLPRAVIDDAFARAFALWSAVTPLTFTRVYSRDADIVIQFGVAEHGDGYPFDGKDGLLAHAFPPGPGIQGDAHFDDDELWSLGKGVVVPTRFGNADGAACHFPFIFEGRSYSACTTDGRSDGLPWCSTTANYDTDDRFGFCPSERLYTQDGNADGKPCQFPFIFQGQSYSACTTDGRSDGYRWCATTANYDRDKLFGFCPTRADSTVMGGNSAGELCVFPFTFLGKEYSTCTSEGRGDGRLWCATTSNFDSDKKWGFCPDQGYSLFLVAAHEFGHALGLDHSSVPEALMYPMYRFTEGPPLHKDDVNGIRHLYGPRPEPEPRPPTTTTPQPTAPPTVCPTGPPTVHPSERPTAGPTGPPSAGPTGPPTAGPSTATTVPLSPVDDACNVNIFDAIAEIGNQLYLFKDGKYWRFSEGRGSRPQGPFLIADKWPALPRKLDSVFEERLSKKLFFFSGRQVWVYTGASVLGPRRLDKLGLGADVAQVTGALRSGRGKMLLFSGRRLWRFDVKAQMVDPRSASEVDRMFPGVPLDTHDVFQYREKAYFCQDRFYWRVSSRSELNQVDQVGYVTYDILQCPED

SMILES: COc1ccc(S(=O)(=O)C2(C(=O)NO)CCN(C)CC2)cc1
inhibition [1]: 20%
inhibition in vivo at 25 mg/kg [2]: 36%

SMILES: CCCCOc1ccc(S(=O)(=O)C2(C(=O)NO)CCN(Cc3cccc(OCCN4CCOCC4)c3)CC2)cc1
inhibition in vivo at 25 mg/kg [3]: 27%

SMILES: CCCCOc1ccc(S(=O)(=O)C2(C(=O)NO)CCN(CCCOc3ccccc3)CC2)cc1
inhibition in vivo at 25 mg/kg [4]: 67%
IC50 [5]: 5 nM
inhibition in vivo at 25 mg/kg [6]: 17%

SMILES: CCCCOc1ccc(S(=O)(=O)C2(C(=O)NO)CCN(Cc3ccccc3)CC2)cc1
IC50 [5]: 4 nM
inhibition in vivo at 25 mg/kg [7]: 80%
inhibition in vivo at 25 mg/kg [8]: 53%
IC50 (Collagenase 3): 1 nM

SMILES: COc1ccc(S(=O)(=O)C2(C(=O)NO)CCN(C(C)C)CC2)cc1
inhibition [1]: 18%
inhibition in vivo at 25 mg/kg [9]: 49%

SMILES: CCN1CCC(C(=O)NO)(S(=O)(=O)c2ccc(OC)cc2)CC1
inhibition [1]: 25%
inhibition in vivo at 25 mg/kg [10]: 17%

SMILES: CCCCOc1ccc(S(=O)(=O)C2(C(=O)NO)CCN(CCCC)CC2)cc1
inhibition in vivo at 25 mg/kg [13]: 46%
inhibition [14]: 50%
IC50 (Collagenase 3): 2 nM
inhibition in vivo at 25 mg/kg [15]: 86%

SMILES: O=C(NO)C1(S(=O)(=O)c2ccc(OCc3ccccc3)cc2)CCN(Cc2ccccc2)CC1
inhibition in vivo at 25 mg/kg [16]: 17%
IC50 [5]: 3 nM
IC50 [17]: 416 nM
inhibition [14]: 48%
IC50 (Interstitial collagenase): 40 nM

Second part, led by results:

IC50 [5]: 3 nM
IC50 (Collagenase 3): 1 nM
SMILES: CCCCOc1ccc(S(=O)(=O)C2(C(=O)NO)CCN(Cc3ccc(OC)cc3)CC2)cc1
inhibition in vivo at 25 mg/kg [11]: 69%
inhibition in vivo at 25 mg/kg [12]: 17%

IC50 [5]: 17 nM
IC50 (Collagenase 3): 2 nM
SMILES: COc1ccc(S(=O)(=O)C2(C(=O)NO)CCN(Cc3ccc(C)cc3)CC2)cc1
inhibition in vivo at 25 mg/kg [18]: 89%

IC50 [5]: 1 nM
IC50 (Interstitial collagenase): 1070 nM
IC50 (Collagenase 3): 1 nM
SMILES: CCCCN1CCC(C(=O)NO)(S(=O)(=O)c2ccc(Oc3ccc(Cl)cc3)cc2)CC1
IC50 [17]: 301 nM
inhibition in vivo at 25 mg/kg [19]: 93%
inhibition in vivo at 10 mg/kg [20]: 69%

IC50 (Collagenase 3): 2 nM
SMILES: COc1ccc(CN2CCC(C(=O)NO)(S(=O)(=O)c3ccc(OC)cc3)CC2)cc1
inhibition in vivo at 25 mg/kg [4]: 75%
inhibition in vivo at 25 mg/kg [21]: 45%
